Experimental data: article PMC9472799 (Biomacromolecules, 2022)

Key:
Type in all cases: biochemical
sickle hemoglobin (HbS) [1] = molecular target: T1, sickle hemoglobin (HbS) (Homo sapiens, UniProt P68871+P69905, P68871:E7V); experiment: NMR binding
Outline: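 HbS labelled at cysteine thiols with rhodamine red (donor) or Cy5 (acceptor) after TCEP reduction; free dye dialysed away. Donor and acceptor HbS mixed 1:5 at 25 μM. Incubated 2 h at room temperature with test compound at seven concentrations (0.1–1000 μM) or DMSO. Vacuum argon degassed 10 min to deoxygenate. Donor fluorescence lifetime read; FRET efficiency E = 1 − τDA/τD.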

sickle hemoglobin (HbS) [2] = molecular target: T1, sickle hemoglobin (HbS); experiment: DLS oligomer size and FLT-FRET with purified deoxy-HbS
sickle hemoglobin (HbS) [3] = molecular target: T1, sickle hemoglobin (HbS); experiment: FLT-FRET dose response and DLS

In the case of `CN1C(=O)CCS(=O)(=O)C1c1ccc(Cl)cc1` (stereo not drawn) [chlormezanone], the IC50 (sickle hemoglobin (HbS) [1]) is reported as > 100 µM.

`CC(C)n1nccc1-c1ncccc1COc1cccc(O)c1C=O` [voxelotor] was tested, and the “DLS oligomer size and FLT-FRET with purified deoxy-HbS” value (sickle hemoglobin (HbS) [2]) was “voxelotor (a compound that increases hemoglobin oxygen binding affinity), which dramatically reduced the mean oligomer size (Figure 1A)”.

`COc1ccc(-c2ccc(=N)n(CCCC(=O)O)n2)cc1` [gabazine] was tested, and the “FLT-FRET dose response and DLS (100 μM) with purified deoxy-HbS” value (sickle hemoglobin (HbS) [3]) was “all three compounds significantly decreased the oligomer size relative to control (and to the same extent as voxelotor)”.
